# Screening data deposited in PubChem by several laboratories.
# FAS TE block = FAS thioesterase (human) inhibition. AID 602261. inhibition, % at 15 µM. recombinant FAS-TE, OMFH fluorogenic substrate, fluorescence endpoint. actives 0.67% (n = 360,000). P49327;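 active = compounds whose normalised, plate-corrected inhibition of enzyme fluorescence in the single-dose primary screen is 50% or more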;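 note: 0% = DMSO with enzyme and 100% = substrate without enzyme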
# ADAM17 inh = inhibitors of human ADAM17; P78536; recombinant ADAM17, EDANS/DABCYL FRET peptide cleavage; inhibition, % at 6.95 µM; actives 0.83% (n = 370,000); AID 720648;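 active = inhibition above the mean of compounds lying between control limits plus 3 SD, set per campaign, cut at about 8.5% in these data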;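 note: 0% = DMSO-only wells as the low control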
# ADAM10 inh = inhibits human ADAM10; AID 720582; O14672; recombinant ADAM10, EDANS/DABCYL FRET peptide cleavage, 3 h; inhibition, % at 7 µM; actives 0.62% (n = 370,000);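 active = inhibition above a per-campaign cutoff equal to the mean of compounds falling between control-based bounds plus 3 SD, cut at about 20% in these data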;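 note: 0% = DMSO wells while the 100% control is not disclosed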
# NRP1-CendR mod = modulators of CendR peptide binding to human neuropilin-1; FAM-RPARPAR peptide binding to NRP-1, fluorescence polarization; actives 0.85% (n = 360,000); inhibition, % at 25 µM; O14786;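 active = inhibition or corrected inhibition above about 18%, plus a signal ratio from 0.5 to 1.5, limit read from the data, passing the limit was not always enough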
# CaV13 FRET inh = Disruptors of the CACNA1D IQ motif to Ca2+-dependent inactivation inhibitor domain association, primary screening, Förster resonance energy transfer in intact living …. HEK cells, CFP/YFP FRET ICDI-IQ, plate reader, 10 min; percent FRET-ratio fall versus neutral wells. inhibition, % at 12.3 µM. actives 0.098% (n = 340,000). AID 743397;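 active = mean replicate inhibition of at least 30% and at least 1% of replicates passing that level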;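 note: 0% = median of the neutral control wells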
# Arr AP2 block = blocks beta-arrestin peptide binding to AP2 adaptin | inhibition, % at 10 µM | FITC-arrestin peptide / GST-AP2 beads, flow cytometry; AP2 beta2 appendage carries R879A mutation | actives 0.31% (n = 340,000);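 active = inhibition above a set limit, near 3 SD of compounds lacking own fluorescence, cut at about 54% in these data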;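 note: plate controls were DMSO wells for no effect and 5 µM unlabelled arrestin peptide for full effect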
#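 Material – AP2 appendage R879A on GSH beads · Buffer or medium – PBS with 0.05% Tween 20 and 0.1% BSA · Probe or stimulus – fluorescein-tagged arrestin peptide at 50 nM final · Incubation – compound with beads 12 min RT, then probe 1 h RT · Detection – high-throughput flow cytometry of beads, ex 488, em 535 nm · Evaluation – percent response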
# FAS-TE inh conf = confirmation of human fatty acid synthase thioesterase inhibitors; AID 624325; actives 45% (n = 2,300); recombinant FAS-TE, OMFH fluorogenic substrate, fluorescence; shares compounds with FAS TE block; inhibition, % at 15 µM;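 active = compounds inhibiting the enzyme by at least 50% at 15 µM in any one of the replicates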;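 note: 0% = enzyme with DMSO only and 100% = wells lacking enzyme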
# Starred values were filed as active, the others as inactive; i = inactive; x = no result shown. In the library only some 2.9% were active in any assay of this set; here they are far more common.
SMILES,FAS TE block,ADAM17 inh,ADAM10 inh,NRP1-CendR mod,CaV13 FRET inh,Arr AP2 block,FAS-TE inh conf
Cc1onc(-c2c(F)cccc2Cl)c1C(=O)OCC(=O)N(C)c1ccccc1,6,-1,-1,-3,-10,x,x
COC(=O)[C@@]1(Cc2ccc(F)cc2)[C@H]2c3cc(C(=O)N4CCCC4)n(CCc4c[nH]c5ccccc45)c3C[C@H]2CN1C(=O)c1ccccc1,62*,-2,-5,-16,-6,x,16
CC(C(=O)NCCC1=CCCCC1)c1ccc([N+](=O)[O-])cc1 (centres undefined),70*,-1,5,6,-6,7,69*
COc1ccccc1[C@@H]1C(c2ccccc2)=NN(c2ccc(Br)cc2)[C@H]1C(=O)N1CCOC1=O,74*,-140,i,3,-7,-9,13
COc1ccc(N2CCN(C(=O)CSc3ccc([N+](=O)[O-])cc3)CC2)cc1,60*,-2,-1,6,-5,46,33*
CCOC(=O)[C@]12CCC=C1N(Cc1ccc(Cl)cc1Cl)C(=O)[C@H](CC(=O)NCc1cccc(C(F)(F)F)c1)C2,23,7,12,12,-2,x,x
Cc1c(Cl)c(=O)oc2cc(OCC(=O)NCc3cccs3)ccc12,57*,-99,-314,-1,-7,11,11
Cc1cc(=O)oc2cc(OCc3ccc(S(=O)(=O)N4CCOCC4)cc3)ccc12,67*,-17,-39,6,-8,3,14
CCn1ccnc1CN1CCC(n2nccc2NC(=O)c2ccccc2OC)CC1,-5,2,0,-12,x,2,x
C[C@@H]1CN([C@@H](C)CO)C(=O)CCCn2nncc2CO[C@@H]1CN(C)C(=O)Nc1ccc2c(c1)OCO2,-10,-1,5,-1,-5,x,x
O=S(Cc1cc(Sc2ccccc2)nc(-c2ccccc2)n1)c1ccccc1 (centres undefined),25,0,6,2,x,25,x
Cc1cc(C)c(S(=O)(=O)ON2C(=O)c3ccccc3C2=O)cc1C,91*,-30,-94,-2,-4,4,95*
O=C1OCCN1C(=O)[C@H]1[C@H](c2ccc(F)cc2)C(c2cccc(Cl)c2)=NN1c1ccc(Br)cc1,73*,i,i,-9,-8,-7,21
C=CCN1[C@H](C#N)[C@@H](c2ccccc2)[C@H]1CO,x,-3,-5,x,x,x,x
COc1ccc(C2CC23N=C(c2ccccc2)OC3=O)cc1 (centres undefined),85*,-4,-10,3,-4,26,96*
Cc1ccc(NC(=O)C2CCN(S(=O)(=O)c3ccc(C(C)(C)C)cc3)CC2)cc1S(=O)(=O)N1CCOCC1,89*,0,3,7,-2,-1,31
CCCCCCCCN1C(=O)[C@@H](CC(=O)NCc2ccccc2)C[C@@]2(C(=O)OC)C1=C[C@H](COCc1ccccc1)O[C@@H]2C,x,1,2,x,x,x,x
COc1cccc(C(C(=O)NCc2ccccc2)N2CCN(C(=O)C3CCCO3)CC2)c1OC (centres undefined),x,-7,-9,-9,-16,x,x
Cc1ccccc1-c1ccc2c(c1)[C@@H]1C[C@H]3[C@@H](CN1CC2)[C@H](C)OC(c1ccccc1)N3C (some centres undefined),x,-17,-72,x,-3,x,x
COC(=O)c1ccc(COC(=O)CNC(=O)c2ccc(-c3ccccc3)cc2)cc1,5,-1,-5,2,-17,-5,x
CC(C)C(=O)N1CCC2(CC1)Oc1ccc(Cl)cc1C(=O)C21CC(c2ccc(Cl)cc2)=NO1 (centres undefined),50*,6,12,16,-5,3,8
C=CCn1c(SCC(=O)OC(C)C)nnc1-c1ccc(C)cc1,x,-4,-10,x,x,x,x
O=C(C(=O)N1CCCN(Cc2ccc(F)cc2)CC1)c1ccccc1,x,-4,-8,8,-15,x,x
